Reference: ChEMBL document CHEMBL2021780, “Antineoplastic agents. 548. Synthesis of iodo- and diiodocombstatin phosphate prodrugs” (J Nat Prod, 2012)
Converted amounts (≈) assume the structure as drawn. The source made the active and inactive calls. The rule behind the calls is not given here.

Columns and labels:
HUVEC [1] = test: Antiangiogenic activity in HUVEC assessed as cell growth at 0.1 ug/ml after 24 hrs by sulforhodamine B assay relative to control; format: functional, Homo sapiens
HUVEC [2] = test: Antiangiogenic activity in HUVEC assessed as cell growth at 0.01 ug/ml after 24 hrs by sulforhodamine B assay relative to control; format: functional, Homo sapiens
HUVEC [3] = test: Antiangiogenic activity in HUVEC assessed as cell growth inhibition after 48 hrs by sulforhodamine B assay; format: functional, cell-based; conditions: Homo sapiens
Procedure, shortened: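 HUVECs were grown in EGM-2 medium and tested with the standard SRB growth assay following NCI Developmental Therapeutics Program Matrigel antiangiogenesis protocols. IC50 (concentration causing 50% inhibition) was calculated from plotted data.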

BXPC-3 = test: Growth inhibition of human BxPC3 cells after 48 hrs by sulforhodamine B assay; format: functional; conditions: BXPC-3, 48 h
Procedure, shortened: (§1)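 NCI sulforhodamine B assay. Cells were seeded in 5% FBS/RPMI-1640 and incubated 24 h. Serial compound dilutions were then added for 48 h. Cells were fixed with trichloroacetic acid, stained with SRB and read by microplate reader. GI50 is the concentration giving 50% reduction in net protein increase, calculated from optical density data.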

[4] = Solubility of the compound in water; format: physicochemical
Procedure, shortened: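 Solubility expressed as amount dissolving in 1 mL H₂O at 25 °C.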

P388 = test: Growth inhibition of mouse P388 cells after 48 hrs by Z1 Beckman/Coulter particle counter analysis; format: functional; conditions: P388, 48 h, read-out: ED50 (the source's name)
Procedure, shortened: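 Mouse P388 leukemia cells were incubated 24 h in 10% horse serum/Fisher medium, then exposed 48 h to serial compound dilutions. ED50 was calculated from cell counts on a Coulter Z1 particle counter.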

NCI-H460 = test: Growth inhibition of human NCI-H460 cells after 48 hrs by sulforhodamine B assay; format: functional; conditions: NCI-H460, 48 h; procedure, shortened: as §1
SF-268 = test: Growth inhibition of human SF268 cells after 48 hrs by sulforhodamine B assay; format: functional; conditions: SF-268, 48 h; procedure, shortened: as §1
[5] = Inhibition of purified tubulin assembly after 20 mins
Procedure, shortened: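 Purified tubulin at 10 μM in 0.8 M monosodium glutamate (pH 6.6), 0.4 mM GTP and 4% (v/v) DMSO, with varying compound concentrations. Extent of assembly was measured after 20 min at 30 °C.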

DU-145 = test: Growth inhibition of human DU145 cells after 48 hrs by sulforhodamine B assay; format: functional; conditions: DU-145, 48 h; procedure, shortened: as §1
HUVEC [6] = test: Antiangiogenic activity in HUVEC assessed as cell growth at 0.001 ug/ml after 24 hrs by sulforhodamine B assay relative to control; format: functional, Homo sapiens
KM-20L2 = test: Growth inhibition of human KM20L2 cells after 48 hrs by sulforhodamine B assay; format: functional; conditions: KM-20L2, 48 h; procedure, shortened: as §1
HUVEC [7] = test: Antiangiogenic activity in HUVEC assessed as cell growth at 0.0001 ug/ml after 24 hrs by sulforhodamine B assay relative to control; format: functional, Homo sapiens
MCF7 = test: Growth inhibition of human MCF7 cells after 48 hrs by sulforhodamine B assay; format: functional; conditions: MCF7, 48 h; procedure, shortened: as §1
Neisseria gonorrhoeae = test: Antibacterial activity against Neisseria gonorrhoeae ATCC 49226 by broth microdilution method; format: functional
Procedure, shortened: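 Broth microdilution followed NCCLS standard methods. Compounds were reconstituted in sterile DMSO and diluted in the appropriate medium immediately before testing. MIC was taken as the lowest concentration giving no visible growth (optically clear). Assays were repeated on separate days.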

HUVEC [8] = test: Antiangiogenic activity in HUVEC assessed as reduction of cord length at 0.01 ug/ml after 24 hrs by matrigel assay relative to control; format: functional, Homo sapiens; set-up: scale not given: the % may be the effect or the level left
Procedure, shortened: (§2)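 Commercial HUVECs grown in EGM-2 were seeded at 2 × 10⁵ cells/mL onto Matrigel, which had been polymerized 15 min at rt and then 30 min at 37 °C, per NCI DTP protocol. Compound was added and cells were incubated 24 h, then imaged by inverted microscopy. Cord length and junction number were scored against untreated control on a scale from − (none) to +++ (same as control), with ++ = 50% of control.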

HUVEC [9] = test: Antiangiogenic activity in HUVEC assessed as reduction of number of junctions at 0.01 ug/ml after 24 hrs by matrigel assay relative to control; format: functional, Homo sapiens; set-up: scale not given: the % may be the effect or the level left; procedure, shortened: as §2
HUVEC [10] = test: Antiangiogenic activity in HUVEC assessed as cell growth at 1 ug/ml after 24 hrs by sulforhodamine B assay relative to control; format: functional; conditions: Homo sapiens, read-out: Activity
HUVEC [11] = test: Antiangiogenic activity in HUVEC assessed as reduction of number of junctions at 0.1 ug/ml after 24 hrs by matrigel assay relative to control; format: functional, cell-based; conditions: Homo sapiens; procedure, shortened: as §2
HUVEC [12] = test: Antiangiogenic activity in HUVEC assessed as reduction of number of junctions at 0.001 ug/ml after 24 hrs by matrigel assay relative to control; format: functional; conditions: Homo sapiens; procedure, shortened: as §2
HUVEC [13] = test: Antiangiogenic activity in HUVEC assessed as reduction of cord length at 0.1 ug/ml after 24 hrs by matrigel assay relative to control; format: functional, cell-based; conditions: Homo sapiens; procedure, shortened: as §2
HUVEC [14] = test: Antiangiogenic activity in HUVEC assessed as reduction of number of junctions at 1 ug/ml after 24 hrs by matrigel assay relative to control; format: functional, cell-based; conditions: Homo sapiens; procedure, shortened: as §2
HUVEC [15] = test: Antiangiogenic activity in HUVEC assessed as reduction of cord length at 0.001 ug/ml after 24 hrs by matrigel assay relative to control; format: functional; conditions: Homo sapiens; procedure, shortened: as §2
HUVEC [16] = test: Antiangiogenic activity in HUVEC assessed as reduction of cord length at 1 ug/ml after 24 hrs by matrigel assay relative to control; format: functional, cell-based; conditions: Homo sapiens; procedure, shortened: as §2
Micrococcus luteus = test: Antibacterial activity against Micrococcus luteus Presque Isle 456 by broth microdilution method; format: functional
Procedure, shortened: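 Broth microdilution per NCCLS bacterial (M7-A5) and yeast standards. Compounds were reconstituted in sterile DMSO and diluted in the appropriate medium just before testing. MIC is the lowest concentration giving complete inhibition of visible growth (optically clear). Assays were repeated on separate days.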

HUVEC [17] = test: Antiangiogenic activity in HUVEC assessed as reduction of cord length at 0.0001 ug/ml after 24 hrs by matrigel assay relative to control; format: functional; conditions: Homo sapiens
Procedure, shortened: (§3)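 Matrigel was polymerised in wells (15 min rt, then 30 min 37 °C). HUVECs (2 × 10⁵ cells/mL) were added with compound and incubated 24 h, then imaged by inverted microscope. Cord length and junction number were scored semi-quantitatively versus untreated control (− none to +++ same as control).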

[18] = Growth inhibition of human KAT4 cells after 48 hrs by sulforhodamine B assay; format: functional; conditions: KAT-4, 48 h
SW-1736 = test: Growth inhibition of human SW1736 cells after 48 hrs by sulforhodamine B assay; format: functional; conditions: SW-1736, 48 h
[19] = Displacement of [3H]colchicine from tubulin at 1 uM after 10 mins
Procedure, shortened: (§4)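 [³H]colchicine binding: 1.0 μM tubulin with 5.0 μM [³H]colchicine and compound, incubated 10 min at 37 °C. The tubulin–colchicine complex was separated from unbound label by retention on DEAE-cellulose filters. Result is inhibition of radiolabel binding.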

[20] = Displacement of [3H]colchicine from tubulin at 10 uM after 10 mins; procedure, shortened: as §4
HUVEC [21] = test: Antiangiogenic activity in HUVEC assessed as cell growth at 0.00001 ug/ml after 24 hrs by sulforhodamine B assay relative to control; format: functional; conditions: Homo sapiens, read-out: Activity
HUVEC [22] = test: Antiangiogenic activity in HUVEC assessed as reduction of number of junctions at 0.0001 ug/ml after 24 hrs by matrigel assay relative to control; format: functional; conditions: Homo sapiens; procedure, shortened: as §3
[23] = Homo sapiens, HUVEC, 24 h, read-out: Activity

Row | Compound | Activity (HUVEC [2]) [%] | IC50 (HUVEC [3]) [µg/mL] | GI50 (BXPC-3) [µg/mL] | solubility ([4]; buffer) [µg/mL] | EC50 (P388) [µg/mL] | GI50 (NCI-H460) [µg/mL] | GI50 (SF-268) [µg/mL] | IC50 [5] [µM] | GI50 (DU-145) [µg/mL] | Activity (HUVEC [6]) [%] | GI50 (KM-20L2) [µg/mL] | GI50 (MCF7) [µg/mL] | Activity (HUVEC [12]) | Activity (HUVEC [15]) | other results
1 | COc1ccc(/C=C\c2cc(I)c(OC)c(OC)c2)cc1OP(=O)([O-])[O-].[Na+].[Na+] | 14 | 0.00035 | 0.469 | 2000 | 0.002 | 0.017 | 0.018 | > 40 | 0.011 | 5 | > 1 | 0.018 | – | – | growth at 0.1 µg/mL (HUVEC [1]; [23]): 7%; Activity (HUVEC [7]): 104%
2 | COc1ccc(/C=C\c2cc(I)c(OC)c(I)c2)cc1OP(=O)([O-])[O-].[Na+].[Na+] | >100 | 0.051 | > 1 | 2000 | 0.03 | 0.327 | – | > 40 | 0.242 | >100 | > 1 | 0.066 | – | – | Activity (HUVEC [1]): -2%; MIC (Neisseria gonorrhoeae): 32 µg/mL; Activity (HUVEC [8]): 75%; Activity (HUVEC [9]): 75%; growth at 1 µg/mL (HUVEC [10]): -7%
3 | COc1ccc(/C=C\c2cc(I)c(OC)c(I)c2)cc1OP(=O)(O)O | – | – | – | – | – | – | – | – | – | – | – | – | inactive | inactive | Activity (HUVEC [11]): Active; Activity (HUVEC [13]): Active; Activity (HUVEC [14]): Active; Activity (HUVEC [16]): Active
4 | COc1ccc(/C=C\c2cc(I)c(OC)c(I)c2)cc1O | – | 0.00028 (≈ 0.551 nM) | 0.038 (≈ 74.8 nM) | – | 0.0028 (≈ 5.51 nM) | 0.0034 (≈ 6.69 nM) | 0.0036 (≈ 7.09 nM) | 1.5 | 0.0021 (≈ 4.13 nM) | – | 0.15 (≈ 295 nM) | 0.0027 (≈ 5.31 nM) | Active | Active | growth at 0.01 µg/mL (HUVEC [2]; [23]): 4%; MIC (Micrococcus luteus): 4 µg/mL (≈ 7870 nM); Activity (HUVEC [17]): inactive; GI50 [18]: 0.039 µg/mL (≈ 76.8 nM); GI50 (SW-1736): 1.2 µg/mL (≈ 2360 nM); Activity (HUVEC [8]; Homo sapiens): Active; inhibition [19]: 95%; Activity (HUVEC [9]; Homo sapiens): Active; inhibition [20]: 100%; growth at 0.001 µg/mL (HUVEC [6]; [23]): 8%; growth at 0.0001 µg/mL (HUVEC [7]; [23]): 84%; growth at 10 pg/mL (HUVEC [21]): 87%; Activity (HUVEC [22]): inactive
5 | COC(=O)CN.COC(=O)CN.COc1ccc(/C=C\c2cc(I)c(OC)c(OC)c2)cc1OP(=O)(O)O | – | – | 0.16 | – | 0.0026 | 0.0031 | 0.0033 | – | 0.0021 | – | 0.32 | 0.0044 | – | – | solubility ([4]; water, read-out: solubility): ≥ 2000 µg/mL
